Assay results published in ChEMBL document CHEMBL1687827, “Profiling the Aspergillus fumigatus proteome in response to caspofungin” (2011).
Active and inactive are the calls of the source. The calls are words filed in the database; no cut-off is given here.

What was measured:
Aspergillus fumigatus [1] = assay: Induction of change in sur7 protein, putative gene expression in drug-susceptible Aspergillus fumigatus KU80 delta-akuB at 0.12 ug/ml after 24 hrs in YPD medium by microarray analysis relative to control; type: functional
Summary of the method: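 Mycelia grown from 1 × 10⁵ conidia/ml in YPD at 37°C, 225 rpm, with or without 0.12 μg/ml caspofungin. Total RNA extracted, DNase-treated; 2 μg labelled per TIGR SOP M007 for whole-genome array hybridization. Three independent experiments with dye flip (6 replicates); >2-fold change deemed significant.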

Aspergillus fumigatus [2] = assay: Induction of change in tripeptidyl-peptidase (TppA), putative protein level in iTRAQ-116 labelled secreted fraction of drug-susceptible Aspergillus fumigatus KU80 delta-akuB at 0.12 ug/ml after 48 hrs in YPD medium by MS (MS/MS) analysis relative to control; type: functional
Summary of the method: (§1)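 Conidia (1 × 10⁵/ml) grown in YPD, 37°C, 225 rpm, ± 0.12 μg/ml caspofungin; filtrate taken as secreted fraction, French-press lysate 5,000 × g pellet as cell wall/plasma membrane. Trypsin digests 8-plex iTRAQ-labelled (drug-free channels as references), pooled, 2D-chromatography, MS/MS. Median-normalized; protein ratio = median of unique-peptide ratios, log2 normalized.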

Aspergillus fumigatus [3] = assay: Induction of change in hypothetical gene locus AFUA_4G11270 expression in drug-susceptible Aspergillus fumigatus KU80 delta-akuB at 0.12 ug/ml after 48 hrs in YPD medium by microarray analysis relative to control; type: functional
Summary of the method: (§2)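 Mycelia grown in YPD ± 0.12 μg/ml caspofungin (1 × 10⁵ conidia/ml, 37°C, shaking) and harvested at 24 or 48 h. Total RNA extracted, DNase-treated and quality-checked; 2 μg labelled per TIGR SOP M007 and hybridized to whole-genome arrays. Three independent experiments with dye flip (6 replicates); drug vs untreated fold change.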

Aspergillus fumigatus [4] = assay: Induction of change in 60S ribosomal protein L10 protein level in iTRAQ-118 labelled cell wall fraction of drug-susceptible Aspergillus fumigatus KU80 delta-akuB at 0.12 ug/ml after 24 hrs in YPD medium by MS (MS/MS) analysis relative to control; type: functional
Summary of the method: (§3)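 Conidia at 1 × 10⁵/ml grown shaking at 37°C in YPD with or without 0.12 μg/ml caspofungin; mycelia filtered at 24 or 48 h. Secreted fraction taken from the filtrate; cell wall/plasma membrane pellet recovered after French-press lysis and a 5,000 × g spin. Proteins trypsin-digested and iTRAQ-labelled, drug vs no-drug channels at each time, then 2D LC-MS/MS. Protein ratio is the median of ratios from uniquely assigned peptides after median normalization.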

Aspergillus fumigatus [5] = assay: Induction of change in ribosomal protein L35, putative protein level in iTRAQ114 labelled secreted fraction of drug-susceptible Aspergillus fumigatus KU80 delta-akuB at 0.12 ug/ml after 24 hrs in YPD medium by MS (MS/MS) analysis relative to control; type: functional; summary of the method: as §1
Aspergillus fumigatus [6] = assay: Induction of change in ribosomal protein L14 protein level in iTRAQ114 labelled secreted fraction of drug-susceptible Aspergillus fumigatus KU80 delta-akuB at 0.12 ug/ml after 24 hrs in YPD medium by MS (MS/MS) analysis relative to control; type: functional; summary of the method: as §1
Aspergillus fumigatus [7] = assay: Induction of change in cytochrome c protein level in iTRAQ114 labelled secreted fraction of drug-resistant Aspergillus fumigatus EMFR-S678P at 0.12 ug/ml after 24 hrs in YPD medium by MS (MS/MS) analysis relative to control; type: functional
Summary of the method: (§4)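 Conidia at 1 × 10⁵/ml were grown at 37°C, shaking at 225 rpm, in YPD with or without 0.12 μg/ml caspofungin for 24 or 48 h. The culture filtrate was kept as the secreted fraction. Mycelia were lysed by French press in HEPES/glycerol/EDTA/PMSF/DTT buffer, and the 5,000 × g pellet was washed to give CW/PM. Proteins were reduced, alkylated and trypsin-digested at 37°C overnight, then iTRAQ-labelled and run by 2D LC-MS/MS. Ratios are the median of unique-peptide ratios, median-normalized, versus the no-drug control.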

Aspergillus fumigatus [8] = assay: Induction of change in cell wall glucanase (Utr2), putative protein level in iTRAQ-118 labelled cell wall fraction of drug-susceptible Aspergillus fumigatus KU80 delta-akuB at 0.12 ug/ml after 24 hrs in YPD medium by MS (MS/MS) analysis relative to control; type: functional; summary of the method: as §3
Aspergillus fumigatus [9] = assay: Induction of change in BYS1 domain protein, putative protein level in iTRAQ-121 labelled cell wall fraction of drug-susceptible Aspergillus fumigatus KU80 delta-akuB at 0.12 ug/ml after 48 hrs in YPD medium by MS (MS/MS) analysis relative to control
Aspergillus fumigatus [10] = assay: Induction of change in cell wall protein PhiA protein level in iTRAQ-116 labelled secreted fraction of drug-resistant Aspergillus fumigatus EMFR-S678P at 0.12 ug/ml after 48 hrs in YPD medium by MS (MS/MS) analysis relative to control; type: functional, organism-based; summary of the method: as §4
Aspergillus fumigatus [11] = assay: Induction of change in GNAT family acetyltransferase, putative protein level in iTRAQ-118 labelled cell wall fraction of drug-susceptible Aspergillus fumigatus KU80 delta-akuB at 0.12 ug/ml after 24 hrs in YPD medium by MS (MS/MS) analysis relative to control; type: functional; summary of the method: as §3
Aspergillus fumigatus [12] = assay: Antifungal activity against drug-resistant Aspergillus fumigatus EMFR-S678P assessed as reduction in colony size at 0.12 ug/ml; type: functional, organism-based
Aspergillus fumigatus [13] = assay: Induction of change in 60S ribosomal protein L12, putative gene expression in drug-susceptible Aspergillus fumigatus KU80 delta-akuB at 0.12 ug/ml after 24 hrs in YPD medium by microarray analysis relative to control; type: functional; summary of the method: as §2
Aspergillus fumigatus [14] = assay: Induction of change in 60S ribosomal protein L27e protein level in iTRAQ-118 labelled cell wall fraction of drug-resistant Aspergillus fumigatus EMFR-S678P at 0.12 ug/ml after 24 hrs in YPD medium by MS (MS/MS) analysis relative to control; type: functional; summary of the method: as §4
Aspergillus fumigatus [15] = assay: Induction of change in cytochrome c protein level in iTRAQ114 labelled secreted fraction of drug-susceptible Aspergillus fumigatus KU80 delta-akuB at 0.12 ug/ml after 24 hrs in YPD medium by MS (MS/MS) analysis relative to control; type: functional; summary of the method: as §3
Aspergillus fumigatus [16] = assay: Induction of change in cytochrome c oxidase polypeptide vib protein level in iTRAQ-118 labelled cell wall fraction of drug-resistant Aspergillus fumigatus EMFR-S678P at 0.12 ug/ml after 24 hrs in YPD medium by MS (MS/MS) analysis relative to control; type: functional, organism-based; summary of the method: as §4
Aspergillus fumigatus [17] = assay: Induction of change in outer mitochondrial membrane protein porin protein level in iTRAQ-116 labelled secreted fraction of drug-susceptible Aspergillus fumigatus KU80 delta-akuB at 0.12 ug/ml after 48 hrs in YPD medium by MS (MS/MS) analysis relative to control; type: functional; summary of the method: as §1
Aspergillus fumigatus [18] = assay: Induction of change in hypothetical gene locus AFUA_6G02310 expression in drug-susceptible Aspergillus fumigatus KU80 delta-akuB at 0.12 ug/ml after 24 hrs in YPD medium by microarray analysis relative to control; type: functional; summary of the method: as §2

CC[C@H](C)C[C@H](C)CCCCCCCCC(=O)N[C@H]1C[C@@H](O)[C@@H](NCCN)NC(=O)[C@@H]2[C@@H](O)CCN2C(=O)[C@H]([C@H](O)CCN)NC(=O)[C@H]([C@H](O)[C@@H](O)c2ccc(O)cc2)NC(=O)[C@@H]2C[C@@H](O)CN2C(=O)[C@H]([C@@H](C)O)NC1=O [CASPOFUNGIN]
fold change (FC) (Aspergillus fumigatus [1]): -5.2
fold change (FC) (Aspergillus fumigatus [2]): 3.2
fold change (FC) (Aspergillus fumigatus [3]): 3.7
fold change (FC) (Aspergillus fumigatus [4]): 2.3
fold change (FC) (Aspergillus fumigatus [5]): 1.4
fold change (FC) (Aspergillus fumigatus [6]): -1.1
fold change (FC) (Aspergillus fumigatus [7]): -1.07
fold change (FC) (Aspergillus fumigatus [8]): -3
fold change (FC) (Aspergillus fumigatus [9]): -2.5
Activity (Aspergillus fumigatus [10]): inactive
fold change (FC) (Aspergillus fumigatus [11]): -2.6
Activity (Aspergillus fumigatus [12]): Active
fold change (FC) (Aspergillus fumigatus [13]): 7.2
fold change (FC) (Aspergillus fumigatus [14]): -1.15
fold change (FC) (Aspergillus fumigatus [15]): -2.6
Activity (Aspergillus fumigatus [16]): inactive
fold change (FC) (Aspergillus fumigatus [17]): -1.2
fold change (FC) (Aspergillus fumigatus [18]): 3.8
